Source: paper PMC4807855 (Bioorganic & medicinal chemistry, 2014)
Where a name gives a salt, the structure may show the parent alone.

What was measured:
PfENR [1] = target: T1, PfENR (Plasmodium falciparum, UniProt Q9BJJ9); test: PfENR substrate kinetics; assay type: biochemical; conditions: without NAD+ preincubation; for Km / kcat: substrate varied, other substrate held constant
PfENR [2] = target: T1, PfENR; test: PfENR continuous inhibition assay; assay type: biochemical; conditions: for PfENR inhibition in real-time assay: 25 μM of each candidate inhibitor, with and without NAD+ preincubation
PfENR [3] = target: T1, PfENR; test: Reversibility of celastrol binding; assay type: biochemical; conditions: incubation at 5 times the IC50 (15 μM), 45 min, 25 °C
[4] = target: iodoacetamide-treated PfENR (Plasmodium falciparum, UniProt Q9BJJ9); test: Celastrol inhibition of iodoacetamide-treated PfENR; assay type: biochemical; conditions: celastrol 50 μM
In short: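 PfENR alkylated with 1 mM iodoacetamide in 100 mM ammonium bicarbonate, 60 min, 25 °C, dark; excess reagent removed by desalting column. Treated enzyme preincubated 45 min at 25 °C with test compound (final 50 μM), 50 μM NAD+, 20 mM Tris/HCl pH 7.4, 150 mM NaCl and 0.01% Triton-X. Activity tested with and without DMSO (5% of volume).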

[5] = tested on: whole-cell blood-stage P. falciparum; conditions: at 1 μM, cell culture; ref 33 (printed 32); cited from earlier work
[6] = tested on: chloroquine-sensitive P. falciparum NF; conditions: read-out: whole-cell IC50; cited from earlier work
[7] = Solubility under assay conditions; assay type: physicochemical; conditions: PfENR assay reaction mixture
PfENR [8] = target: T1, PfENR; conditions: cited from earlier work

`NC(=O)C1=CN([C@@H]2O[C@H](COP(=O)(O)OP(=O)(O)OC[C@H]3O[C@@H](n4cnc5c(N)ncnc54)[C@H](O)[C@@H]3O)[C@@H](O)[C@H]2O)C=CC1` [NADH] showed a Km (PfENR [1]) of 240 ± 40 µM and a kcat (PfENR [1]) of 3.8 ± 1.0 s⁻¹.
With `C/C=C/C/C=C/CCC(=O)[C@H]1O[C@H]1C(N)=O` [cerulenin (CR), cerulenin] the “PfENR inhibition in real-time assay” value (PfENR [2]) was “no PfENR inhibition”.
In the case of `CC1=C(O)C(=O)C=C2C1=CC=C1[C@@]2(C)CC[C@@]2(C)[C@@H]3C[C@](C)(C(=O)O)CC[C@]3(C)CC[C@]12C` [compound 1, celastrol], the “IC50 against PfENR (summary statement)” value (PfENR [2]) is reported as “low-micromolar range”, the Ki (PfENR [2]) is reported as 5.3 µM and the IC50 (PfENR [2]; IC50, PfENR inhibition, in the presence of 0.01% Triton-X) is reported as 3.4 µM. The IC50 (PfENR [2]; IC50 against PfENR (summary statement)) was about 5 µM, the IC50 (PfENR [2]; average IC50, PfENR inhibition, with NAD+ preincubation (50 μM, 45 min, 25 °C)) was 5.9 µM and the IC50 (PfENR [2]; average IC50, PfENR inhibition, without NAD+ preincubation) was 4.7 µM. The inhibition mechanism (PfENR [2]; varied crotonyl-CoA at fixed NADH) was “noncompetitive inhibition”, the “PfENR activity after incubation with inhibitor and 100-fold dilution” value (PfENR [3]) was “identical to the DMSO control” and the “inhibition of iodoacetamide-treated PfENR” value [4] was “comparable to that of the untreated protein”. For the same compound, the “growth inhibition of whole-cell blood-stage P. falciparum” value [5] was at least 70% and the IC50 [6] was 560 µM.
In the case of `CC[C@@]1(O)C[C@H](O[C@H]2C[C@H](N(C)C)[C@H](O[C@H]3C[C@H](O)[C@H](O[C@H]4CCC(=O)[C@H](C)O4)[C@H](C)O3)[C@H](C)O2)c2c(cc3c(c2O)C(=O)c2c(O)cccc2C3=O)[C@H]1C(=O)OC` [compound 2, aclacinomycin A (aclarubicin)], the “PfENR inhibition in real-time assay” value (PfENR [2]) is reported as “increase in absorbance relative to the DMSO and cerulenin controls” and the solubility [7] is reported as at most 25 µM.
With `CC(C)=CCC[C@]1(C)C=Cc2c(O)c3c(c(CC=C(C)C)c2O1)O[C@]12C(=C[C@@H]4C[C@H]1C(C)(C)O[C@@]2(C/C=C(/C)C(=O)O)C4=O)C3=O` [compound 4, gambogic acid] the “PfENR inhibition in real-time assay” value (PfENR [2]) was “no ENR inhibition”.
In the case of `C/C=C/C(=O)SCCNC(=O)CCNC(=O)[C@H](O)C(C)(C)COP(=O)(O)OP(=O)(O)OC[C@H]1O[C@@H](n2cnc3c(N)ncnc32)[C@H](O)[C@@H]1OP(=O)(O)O` [crotonyl-CoA, crotonyl coenzyme A trilithium salt], the Km (PfENR [1]) is reported as 170 ± 60 µM, the kcat (PfENR [1]) is reported as 1.0 ± 0.2 s⁻¹ and the kcat/Km ratio (PfENR [1]) is reported as 6000 ± 1100 M⁻¹ s⁻¹.
For `Oc1cc(Cl)ccc1Oc1ccc(Cl)cc1Cl` [triclosan (TCL), triclosan], the “PfENR inhibition in real-time assay” value (PfENR [2]) is given as “no change in NADH consumption” and the “PfENR inhibitor potency (literature)” value (PfENR [8]) is given as “picomolar”.
With dihydroergotoxine [compound 3] the “PfENR inhibition in real-time assay” value (PfENR [2]) was “no ENR inhibition”.
